NR2E3 ag-1 = activates human NR2E3 receptor; Q9Y5X4; CHO-S Gal4-NCOR/VP16-NR2E3 two-hybrid, luciferase; inhibition of corepressor binding, % at 3.98 µM; hit rate 0.35% among 360,000;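 active = inhibition above the mean of all tested compounds plus 3 SD, cut at about 70% in these data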;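 also: 0% = DMSO with NR2E3 transfected cells and 100% = cells lacking NR2E3 construct; higher means lower luciferase signal from less NR2E3 corepressor binding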
NR2E3 ag-2 = agonists of human nuclear receptor NR2E3; Q9Y5X4; AID 2300; inhibition of corepressor binding, % at 4.78 µM; hit rate 0.12% among 320,000; GST-NR2E3/biotin-RetCOR TR-FRET, 1536-well;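 active = percent inhibition above the cutoff of mean plus 3 SD of all tested compounds, set per screening campaign, cut at about 20% in these data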;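 also: 0% = DMSO wells and 100% = biotin wells as full block of FRET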
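System: GST-tagged NR2E3 plus biotinylated RetCOR corepressor; Buffer or medium: pH 7.5 Tris-based buffer; Probe or stimulus: RetCOR corepressor, biotinylated, 7 nM; Doses: compound at 4.8 µM, single dose; Schedule: 5 h incubation at 4 °C; Technique: time-resolved FRET; Evaluation: percent inhibition of TR-FRET ratio; Replication: one well per compound, singlicate testing.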
PP1 inh = PP1-alpha (human) inhibition in PP5 counter-screen | purified PP1alpha, OMFP fluorescence | inhibition, % at 6.7 µM | hit rate 0.9% among 320,000;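 active = inhibition above the mean inhibition of all tested compounds plus 3 SD, computed separately for each screening campaign, cut at about 15% in these data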
PP5 primary = inhibitors of human protein phosphatase 5 (PP5) | P53041 | purified PP5c, OMFP substrate fluorescence | inhibition, % at 6.7 µM | hit rate 0.18% among 320,000;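 active = inhibition above the campaign's mean inhibition across all tested compounds plus 3 SD, cut at about 9.5% in these data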;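 also: 0% = DMSO only and 100% = 100 µM cantharidin control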
Target sequence (P53041 whole entry, looked up): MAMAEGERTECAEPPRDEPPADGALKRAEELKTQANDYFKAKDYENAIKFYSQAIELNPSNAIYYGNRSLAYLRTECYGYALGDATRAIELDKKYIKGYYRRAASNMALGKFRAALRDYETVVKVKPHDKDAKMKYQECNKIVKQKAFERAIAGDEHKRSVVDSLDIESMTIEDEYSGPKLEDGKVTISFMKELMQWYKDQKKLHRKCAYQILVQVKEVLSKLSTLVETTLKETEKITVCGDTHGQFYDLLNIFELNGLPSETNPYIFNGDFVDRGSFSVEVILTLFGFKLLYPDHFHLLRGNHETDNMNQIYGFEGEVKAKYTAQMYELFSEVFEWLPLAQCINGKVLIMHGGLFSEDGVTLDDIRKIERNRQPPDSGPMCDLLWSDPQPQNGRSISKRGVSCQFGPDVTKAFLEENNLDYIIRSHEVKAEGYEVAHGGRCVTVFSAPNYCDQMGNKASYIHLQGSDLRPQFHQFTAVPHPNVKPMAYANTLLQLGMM
NR2E3 ag confirm = confirmation of human NR2E3 agonists; shares compounds with NR2E3 ag-1; CHO-S mammalian two-hybrid NR2E3-NCOR, luciferase luminescence; inhibition, % at 3.98 µM; hit rate 51% among 2,300; AID 624378;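 active = average inhibition above a cutoff equal to the mean inhibition of all tested compounds plus one SD, cut at about 70% in these data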;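 also: 0% = DMSO in NR2E3 cells and 100% = DMSO in cells lacking NR2E3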
GAL4-VP16 luc = GAL4-VP16 reporter inhibition in NR2E3 agonist counterscreen. inhibition, % at 3.98 µM. AID 624379. CHO-S GAL4-VP16 luciferase reporter, luminescence. hit rate 29% among 2,300. shares compounds with NR2E3 ag-1;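 active = mean inhibition above a cutoff equal to the average over all tested compounds plus one standard deviation, cut at about 70% in these data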;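 also: luciferase from a UAS reporter driven by GAL4-VP16 transactivation; 0% = DMSO with VP16-transfected cells and 100% = DMSO with cells lacking VP16; higher means less reporter light so more repression of VP16 activity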
Active calls of the source: *; . = no result shown. A selection: hits, their analogues and other compounds. The true share with any hit is near 1.3%.

SMILES	NR2E3 ag-1	NR2E3 ag-2	PP1 inh	PP5 primary	NR2E3 ag confirm	GAL4-VP16 luc
CC(=O)Nc1ccc(NC(=S)NC(=O)/C=C/c2ccc(Cl)cc2)cc1	9	0	-1	0	.	.
Cc1ccccc1Oc1cc(NC(=O)CCCn2nc(C)c([N+](=O)[O-])c2C)cc([N+](=O)[O-])c1	60	-1	6	7	66	41
CC(=O)N1c2ccc(S(=O)(=O)NCCc3ccccc3)cc2CC1C (centres undefined)	73*	-1	-3	-1	55	50
Cc1cscc1-c1nc(NCC2CC2)nc2ccsc12	-16	.	.	.	.	.
CCCN(CCC)c1nc(-c2ccccn2)nc2ccccc12	104*	.	.	.	99*	85*
O=C(OC(c1ccccc1)c1nccc2ccccc12)c1ccccc1 (centres undefined)	75*	.	.	.	71*	31
Cc1ccc2nc(SCC(=O)Nc3ccc(F)cc3F)nc(=O)n2c1	-47	0	-2	-2	.	.
COc1ccc(OC)c2c1C(=O)C(Cl)=C(Cl)C2=O	102*	-16	2	3	99*	68
FC(F)(F)c1cnc(NNC(=S)Nc2ccc(Cl)cc2)c(Cl)c1	70*	1	1	3	94*	77*
c1ccc2[nH]c(CSc3nnc(-c4ccncc4)o3)nc2c1	70*	0	-1	-1	-30	10
CCc1ccc(OC)c(S(=O)(=O)Nc2ccc(Cc3ccncc3)cc2)c1	99*	-1	3	4	86*	74*
COC(=O)CCCn1cc(CN2CC(N(C)C)CS2(=O)=O)nn1 (centres undefined)	-16	.	.	.	.	.
COc1ccccc1-c1cc2nc(C)c(CCC(=O)NC(C)CCc3ccco3)c(C)n2n1 (centres undefined)	2	-1	-3	3	.	.
O=C(c1cccc(S(=O)(=O)N2CCN(c3ccc(F)cc3)CC2)c1)N1CCCCCCC1	52	0	3	3	43	43
CCCNC(=O)c1ccc(N2CCC3(CC2)CC(c2cccc(Br)c2)=NO3)c([N+](=O)[O-])c1	57	-1	8	3	74*	59
CCCCNc1nccnc1-c1cccc(C=O)c1	-8	.	.	.	.	.
CC1(C(=O)NS(=O)(=O)c2cccc(F)c2)CCN1C(=O)c1ccccc1 (centres undefined)	-38	.	.	.	.	.
COc1ccc(C(=O)N/N=C/c2ccc3cccc(OCc4ccccc4)c3n2)cc1	-22	5	9	3	.	.
CC(=O)CSc1nnc(-c2ccc3c(c2)OCO3)o1	-120	1	-4	-1	.	.
COc1ccc(Br)cc1Cn1nnc(C(=O)Nc2ccc3c(c2)OCCO3)c1N	56	1	0	2	65	12
COc1ccc(/C=C/c2nnc(NC(=O)CSc3ccc(C)cc3)s2)cc1	-41	5	-4	2	.	.
Nc1ccc(Br)cc1-c1nc2ccccc2[nH]c1=O	62	1	-3	0	91*	77*
Cc1ccc(C)c(Cn2nnc3c(=O)[nH]c(C4CCN(S(=O)(=O)c5ccc(S(=O)(=O)N(C)C)cc5)CC4)nc32)c1	1	1	6	5	.	.
COc1ccc(C(O)c2cnc(C)n2Cc2ccccc2)cc1 (centres undefined)	0	.	.	.	.	.
CCOC(=O)N/N=C(\c1ccccc1)C(O)c1ccccc1 (centres undefined)	-27	-2	-4	2	.	.
SMILES	NR2E3 ag-1	NR2E3 ag-2	PP1 inh	PP5 primary	NR2E3 ag confirm	GAL4-VP16 luc
CN(CCOc1ccc(Cl)cc1)C(=O)c1cccc(S(=O)(=O)N2CCN(c3ccccc3)CC2)c1	85*	.	.	.	92*	81*
COc1ccc(OC)c(S(=O)(=O)Nc2ccc3[nH]c(=O)[nH]c3c2)c1	-33	-1	1	1	.	.
COc1ccc(Br)cc1CSC(=N)N	-9	-2	1	0	.	.
Cc1nc2ccc(NC(=O)c3ccc(Cl)c(S(=O)(=O)N(C)c4ccccc4)c3)cc2s1	2	2	2	3	.	.
Cc1nn(C)c(C(=O)NCc2ccc(Cl)cc2)c1Cl	61	-4	-1	-1	89*	75*
COc1ccc(N2CCN(C(=O)c3ccc(CNS(=O)(=O)c4ccc(C)cc4)cc3)CC2)cc1	43	1	1	5	.	.
CC(=O)C1=C(c2ccccc2)NC(=O)NC1c1cccs1 (centres undefined)	-13	4	0	2	.	.
C[C@H]1CN([C@@H](C)CO)C(=O)c2cc(C#CC3CCCC3)cnc2O[C@H]1CN(C)C(=O)Cc1ccccn1	0	.	.	.	.	.
CN(C)S(=O)(=O)c1ccc(C(=O)Nc2cc(S(=O)(=O)Nc3ccccc3Cl)ccc2N2CCCCC2)cc1	48	0	5	5	85*	63
NC(=S)N/N=C/c1c(O)ccc2ccccc12	75*	-2	5	0	2	10
CN(Cc1c(F)cccc1Cl)C(=O)c1cccc(S(=O)(=O)N2CCN(Cc3ccccc3)CC2)c1	32	.	.	.	.	.
COC(=O)CCCC(=O)N1CCC(CCC(=O)NCc2ccc(F)cc2)CC1	15	2	-5	0	.	.
CN(CC(=O)Nc1ccc(F)cc1)C(=O)COC(=O)CNC(=O)c1sc2ccccc2c1Cl	20	-1	-7	1	.	.
Nc1nc(-c2cccnc2)nn1C(=O)Cc1ccccc1	-3	1	-5	-1	.	.
COc1ccccc1OC(C)C(=O)Nc1nc(-c2ccc(S(=O)(=O)N3CCOCC3)cc2)cs1 (centres undefined)	11	0	0	4	.	.
Cc1cc(CSc2nc(C)cc(=O)[nH]2)c2ncccc2c1	86*	-3	-3	0	94*	72*
O=C(OCc1ccccc1)N(CCCCN(CCCNCc1ccccc1)C(=O)OCc1ccccc1)CCCNCc1ccccc1	48	.	.	.	62	26
CCCn1c(C)cc(C(=O)CN2C(=O)c3ccccc3S2(=O)=O)c1C	58	.	.	.	46	19
C=CCn1c(O)c(N=NC(=S)Nc2ccccc2C)c2cc(S(=O)(=O)N3CCOCC3)ccc21	63	1	2	-2	23	26
COc1cccc(CNc2nc(NCC3CC3)nc3ccsc23)c1	84*	.	.	.	41	41
COc1ccc(OC)c(-c2cc(C(=O)Nc3c(C)n(C)n(-c4ccccc4)c3=O)no2)c1	51	-2	-2	1	13	21
Cc1noc(C)c1COC(=O)c1cccc(S(=O)(=O)N2CCCCCC2)c1	62	-1	-4	1	45	58
COc1ccccc1-c1nnc(Nc2nc3c(OC)cccc3s2)o1	74*	18	4	-1	22	-35
O=C(CCCN1C(=O)/C(=C/c2ccc3c(c2)OCO3)SC1=S)Nc1cccc(C(=O)O)c1	66	4	5	-1	43	68
CCCCCCSc1ccc([C@H]2N[C@@](C)(C(=O)OC)[C@H]3C(=O)N(CC)C(=O)[C@@H]23)cc1	3	2	7	4	.	.

Compound activity: PubChem, The Scripps Research Institute Molecular Screening Center
